Assay results from ChEMBL document CHEMBL1165947, “Synthesis and antitumor activity of 2,5-bis(3'-indolyl)-furans and 3,5-bis(3'-indolyl)-isoxazoles, nortopsentin analogues” (Bioorg Med Chem, 2010).
Values after ≈ are worked out from the molar mass of the structure shown.

Legend:
[1] = system: NCI-H522; experiment: Growth inhibition of human NCI-H522 cells; format: functional
Outline: (§1)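 Values come from the NCI in vitro disease-oriented human tumor cell screen. GI50 is the concentration giving 50% growth inhibition of tumor cells; pGI50 is its −log molar form.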

[2] = Cytotoxicity against human LXFA 526L cells after 4 days by modified propidium iodide staining-based fluorescence assay; format: functional, cell-based; settings: 96 h
Outline: (§2)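 Cells cultured in RPMI 1640 with 10% fetal calf serum and 0.1 mg/mL gentamicin at 37 °C, 5% CO2. Cells from exponential cultures were trypsinized and plated at 4.000-20.000 cells/well by line. After 24 h recovery, compounds were added at five log-spaced concentrations (highest 100 μg/mL) for 4 days. Proliferation was read as DNA content with aqueous propidium iodide (7 μg/ml), fluorescence ex 530/em 620 nm. Points were run in triplicate.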

[3] = system: K562; experiment: Growth inhibition of human K562 cells; format: functional
[4] = system: A549; experiment: Growth inhibition of human A549 cells; format: functional
[5] = system: NCI-H226; experiment: Growth inhibition of human NCI-H226 cells; format: functional; outline: as §1
[6] = system: 786-0; experiment: Growth inhibition of human 786-0 cells; format: functional
[7] = system: NCI/ADR-RES; experiment: Growth inhibition of human NCI/ADR-RES cells; format: functional; outline: as §1
[8] = system: SF-295; experiment: Growth inhibition of human SF295 cells; format: functional; outline: as §1
[9] = system: M14; experiment: Growth inhibition of human M14 cells; format: functional
[10] = Cytotoxicity against human 1657L cells after 4 days by modified propidium iodide staining-based fluorescence assay; format: functional, cell-based; settings: 96 h; outline: as §2
[11] = Cytotoxicity against human LXFL 1121L cells after 4 days by modified propidium iodide staining-based fluorescence assay; format: functional, cell-based; settings: 96 h; outline: as §2
[12] = system: CAKI-1; experiment: Growth inhibition of human Caki1 cells; format: functional
[13] = system: HOP-92; experiment: Growth inhibition of human HOP92 cells; format: functional
[14] = system: NCI-H23; experiment: Growth inhibition of human NCI-H23 cells; format: functional; outline: as §1
[15] = system: RXF 393; experiment: Growth inhibition of human RXF393 cells; format: functional; outline: as §1
[16] = Cytotoxicity against human MEXF 520L cells after 4 days by modified propidium iodide staining-based fluorescence assay; format: functional, cell-based; settings: 96 h; outline: as §2
[17] = system: HOP-62; experiment: Growth inhibition of human HOP62 cells; format: functional
[18] = Cytotoxicity against human MEXF 462NL cells after 4 days by modified propidium iodide staining-based fluorescence assay; format: functional, cell-based; settings: 96 h; outline: as §2
[19] = system: SK-MEL-2; experiment: Growth inhibition of human SK-MEL-2 cells; format: functional; outline: as §1
[20] = system: KM12; experiment: Growth inhibition of human KM12 cells; format: functional
[21] = system: SNB-19; experiment: Growth inhibition of human SNB19 cells; format: functional; outline: as §1
[22] = Cytotoxicity against human 899L cells after 4 days by modified propidium iodide staining-based fluorescence assay; format: functional, cell-based; settings: 96 h; outline: as §2
[23] = system: SF-539; experiment: Growth inhibition of human SF539 cells; format: functional; outline: as §1
[24] = Cytotoxicity against human BXF 1218L cells after 4 days by modified propidium iodide staining-based fluorescence assay; format: functional, cell-based; settings: 96 h; outline: as §2
[25] = system: HCT-15; experiment: Growth inhibition of human HCT15 cells; format: functional
[26] = system: UO-31; experiment: Growth inhibition of human UO31 cells; format: functional; outline: as §1
[27] = system: UACC-62; experiment: Growth inhibition of human UACC62 cells; format: functional; outline: as §1
[28] = Growth inhibition of human Hs 578T cells; format: functional
[29] = Cytotoxicity against human MEXF 276L cells after 4 days by modified propidium iodide staining-based fluorescence assay; format: functional, cell-based; settings: MEXF276L, 96 h; outline: as §2
[30] = system: LNCaP; experiment: Cytotoxicity against human LNCAP cells after 4 days by modified propidium iodide staining-based fluorescence assay; format: functional, cell-based; settings: 96 h; outline: as §2
[31] = system: U-251; experiment: Growth inhibition of human U251 cells; format: functional; outline: as §1
[32] = Growth inhibition of human […] cells; format: functional; outline: as §1
[33] = Cytotoxicity against human 1781L cells after 4 days by modified propidium iodide staining-based fluorescence assay; format: functional, cell-based; settings: 96 h; outline: as §2
[34] = Cytotoxicity against human RXF 486L cells after 4 days by modified propidium iodide staining-based fluorescence assay; format: functional, cell-based; settings: 96 h; outline: as §2
[35] = system: HT-29; experiment: Cytotoxicity against human HT-29 cells after 4 days by modified propidium iodide staining-based fluorescence assay; format: functional, cell-based; settings: HT-29, 96 h; outline: as §2
[36] = system: NCI-H322M; experiment: Growth inhibition of human NCI-H322M cells; format: functional; outline: as §1
[37] = system: ACHN; experiment: Growth inhibition of human ACHN cells; format: functional
[38] = Cytotoxicity against human MAXF 401NL cells after 4 days by modified propidium iodide staining-based fluorescence assay; format: functional, cell-based; settings: 96 h; outline: as §2
[39] = system: NCI-H460; experiment: Cytotoxicity against human H460 cells after 4 days by modified propidium iodide staining-based fluorescence assay; format: functional, cell-based; settings: NCI-H460, 96 h; outline: as §2
[40] = system: SK-MEL-5; experiment: Growth inhibition of human SK-MEL-5 cells; format: functional; outline: as §1
[41] = Cytotoxicity against human LXFA 629L cells after 4 days by modified propidium iodide staining-based fluorescence assay; format: functional, cell-based; settings: 96 h; outline: as §2
[42] = system: NCI-H460; experiment: Growth inhibition of human NCI-H460 cells; format: functional; outline: as §1

Work on `COc1ccc2c(c1)c(-c1ccc(-c3cn(C)c4ccc(OC)cc34)o1)cn2C` yielded a GI50 [1] of 3.42 µM, an IC50 [2] of 5.8 µg/mL (≈ 15 µM) and a GI50 [3] of 2.86 µM. It also gave a GI50 [4] of 18.4 µM, a GI50 [5] of 23.6 µM and a GI50 [6] greater than 100 µM. For the same compound, the GI50 [7] was 2.37 µM, the GI50 [8] was 13.4 µM and the GI50 [9] was 32.9 µM. For the same compound, the IC50 [10] was greater than 100 µg/mL, the IC50 [11] was 43.4 µg/mL (≈ 112 µM) and the GI50 [12] was 17.1 µM. For the same compound, the GI50 [13] was 1.03 µM, the GI50 [14] was 17.3 µM and the GI50 [15] was 10.4 µM. It also gave an IC50 [16] of 6.4 µg/mL (≈ 16.6 µM), a GI50 [17] greater than 100 µM and an IC50 [18] of 12.5 µg/mL (≈ 32.3 µM). It also gave a GI50 [19] of 2.13 µM, a GI50 [20] of 2.73 µM and a GI50 [21] of 29.8 µM. It also gave an IC50 [22] greater than 100 µg/mL, a GI50 [23] of 2.47 µM and an IC50 [24] of 15.7 µg/mL (≈ 40.6 µM). It also gave a GI50 [25] of 4.22 µM, a GI50 [26] of 3.6 µM and a GI50 [27] of 3.81 µM. It also gave a GI50 [28] of 5.11 µM, an IC50 [29] of 3.8 µg/mL (≈ 9.83 µM) and an IC50 [30] of 28.2 µg/mL (≈ 73 µM). The GI50 [31] was 3.66 µM, the GI50 [32] was 2.25 µM and the IC50 [33] was 22 µg/mL (≈ 56.9 µM). For the same compound, the IC50 [34] was greater than 100 µg/mL, the IC50 [35] was greater than 100 µg/mL and the GI50 [36] was greater than 100 µM. The GI50 [37] was 3.74 µM, the IC50 [38] was 8.1 µg/mL (≈ 21 µM) and the IC50 [39] was 22.2 µg/mL (≈ 57.4 µM). It also gave a GI50 [40] of 10.4 µM, an IC50 [41] of 4.1 µg/mL (≈ 10.6 µM) and a GI50 [42] of 9.89 µM.
